# Activity calls are given as the source filed them. The rule behind the calls is not given here.
# How the values were obtained:
# MCF7 = experiment: Cytotoxicity in human MCF7 cells assessed as reduction in cell viability incubated for 68 hrs by MTT assay; format: functional, cell-based; details: MCF7, 68 h
# How it was run: (§1)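 Cells were trypsinised and seeded at 5x10^3 cells/well. Compound was added at 0, 0.1, 0.3, 1, 3, 10, 30 and 100 µM for 68 h. MTT (4 mg/mL solution) was then added for 4 h, and the formazan was dissolved in DMSO. Absorbance read at 570 nm. IC50 was derived from % survival across the eight concentrations. Mean ± SD of three independent experiments, each in triplicate.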
# ZR-75-1 = experiment: Cytotoxicity in human ZR-75-1 cells assessed as reduction in cell viability incubated for 68 hrs by MTT assay; format: functional, cell-based; details: ZR-75-1, 68 h; how it was run: as §1
# BT-20 = experiment: Cytotoxicity in human BT20 cells assessed as reduction in cell viability incubated for 68 hrs by MTT assay; format: functional, cell-based; details: BT-20, 68 h; how it was run: as §1
# MDA-MB-231 = experiment: Cytotoxicity in human MDA-MB-231 cells assessed as reduction in cell viability incubated for 68 hrs by MTT assay; format: functional, cell-based; details: MDA-MB-231, 68 h; how it was run: as §1
# DU-145 = experiment: Cytotoxicity in human DU145 cells assessed as reduction in cell viability incubated for 68 hrs by MTT assay; format: functional, cell-based; details: DU-145, 68 h; how it was run: as §1
# PANC-1 = experiment: Cytotoxicity in human PANC1 cells assessed as reduction in cell viability incubated for 68 hrs by MTT assay; format: functional, cell-based; details: PANC-1, 68 h; how it was run: as §1
# 2008 [1] = experiment: Cytotoxicity in human OV2008 cells assessed as reduction in cell viability incubated for 68 hrs by MTT assay; format: functional, cell-based; details: Homo sapiens, 2008, 68 h; how it was run: as §1
# HEK293 = experiment: Cytotoxicity in HEK293 cells assessed as reduction in cell viability incubated for 68 hrs by MTT assay; format: cell-based; details: Homo sapiens, HEK293, 68 h; how it was run: as §1
# CHO = experiment: Cytotoxicity in CHO cells assessed as reduction in cell viability incubated for 68 hrs by MTT assay; format: cell-based; details: Cricetulus griseus; how it was run: as §1
# [2] = Selectivity index, ratio of IC50 for cytotoxicity in human CRL1459 cells incubated for 68 hrs by MTT assay to IC50 for cytotoxicity in human OV2008 cells incubated for 68 hrs by MTT assay; format: toxicity, cell-based; details: CRL1459 cells versus OV2008 cells, read-out: Ratio IC50
# [3] = Selectivity index, ratio of IC50 for cytotoxicity in HEK293 cells incubated for 68 hrs by MTT assay to IC50 for cytotoxicity in human OV2008 cells incubated for 68 hrs by MTT assay; format: toxicity, cell-based; details: HEK293 cells versus OV2008 cells, read-out: Ratio IC50
# [4] = Selectivity index, ratio of IC50 for cytotoxicity in CHO cells incubated for 68 hrs by MTT assay to IC50 for cytotoxicity in human OV2008 cells incubated for 68 hrs by MTT assay; format: toxicity, cell-based; details: Chinese hamster (CHO cells), CHO cells versus OV2008 cells, read-out: Ratio IC50
# [5] = Selectivity index, ratio of IC50 for cytotoxicity in HEK293 cells incubated for 68 hrs by MTT assay to IC50 for cytotoxicity in human A2780 cells incubated for 68 hrs by MTT assay; format: toxicity, cell-based; details: HEK293 cells versus A2780 cells, read-out: Ratio IC50
# [6] = Selectivity index, ratio of IC50 for cytotoxicity in CHO cells incubated for 68 hrs by MTT assay to IC50 for cytotoxicity in human A2780 cells incubated for 68 hrs by MTT assay; format: toxicity, cell-based; details: Chinese hamster (CHO cells), CHO cells versus A2780 cells, read-out: Ratio IC50
# 2008 [7] = experiment: Induction of morphological changes in human OV2008 cells at 1 to 4 uM incubated for 68 hrs; format: functional, cell-based
# How it was run: (§2)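 OV2008 and A2780 cells, with CHO alongside, were exposed to 0, 1, 2 or 4 µM for 68 h. Each triplicate treatment was photographed at 20X under an inverted microscope to assess morphology.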
# A2780 [8] = experiment: Induction of morphological changes in human A2780 cells at 1 to 4 uM incubated for 68 hrs; format: functional, cell-based; how it was run: as §2
# 2008 [9] = experiment: Inhibition of cell proliferation of human OV2008 cells at 1 to 8 uM incubated for 10 to 50 hrs; format: functional, cell-based
# How it was run: (§3)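 OV2008 or A2780 cells were seeded at low density (1x10^3 cells/well) and given 0, 2, 4 or 8 µM. Live-cell images were taken every 2 h for up to 48 h. Confluence at each time point was quantified with a confluence mask and plotted as timeline curves. Means ± SD of three independent experiments.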
# A2780 [10] = experiment: Inhibition of cell proliferation of human A2780 cells at 1 to 8 uM incubated for 10 to 50 hrs; format: functional, cell-based; how it was run: as §3
# 2008 [11] = experiment: Induction of apoptosis in human OV2008 cells assessed as apoptosis cells level at 2 uM incubated for 12 hrs by Alexa Fluor 488 annexin V and mito-tracker red CMXRos dye staining based flow cytometry (reference value: 19.6%); format: functional
# How it was run: (§4)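 Cells in complete medium were treated with 0, 2 or 4 µM for 12 h, then trypsinised. They were stained with MitoTracker Red (4 µL of 10 µM working solution per 1 mL of cells) for 30 min at 37 °C under 5% CO2. Cells were then resuspended in annexin-binding buffer with Alexa Fluor 488 annexin V for 15 min. Flow cytometry emission read at 530 and 585 nm. Two independent experiments, each in triplicate.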
# A2780 [12] = experiment: Induction of apoptosis in human A2780 cells assessed as apoptosis cells level at 2 uM incubated for 12 hrs by Alexa Fluor 488 annexin V and mito-tracker red CMXRos dye staining based flow cytometry (reference value: 0.0%); format: functional; how it was run: as §4
# A2780 [13] = experiment: Induction of apoptosis in human A2780 cells assessed as apoptosis cells level at 4 uM incubated for 12 hrs by Alexa Fluor 488 annexin V and mito-tracker red CMXRos dye staining based flow cytometry (reference value: 0.0%); format: functional; how it was run: as §4
# A2780 [14] = experiment: Reduction in mitochondrial potential in human A2780 cells at 2 uM incubated for 12 hrs by Alexa Fluor 488 annexin V and mito-tracker red CMXRos dye staining based flow cytometry; format: functional, cell-based; how it was run: as §4
# 2008 [15] = experiment: Induction of cell cycle arrest in human OV2008 cells assessed as cell accumulation at G2 phase at 2 uM incubated for 12 hrs by propidium iodide staining based flow cytometry (reference value: 2.5%); format: functional
# How it was run: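 OV2008 cells were plated at 1x10^6 cells/well and incubated with 0, 2 or 4 µM for 12 h. Cells were trypsinised, washed and resuspended in ice-cold PBS, then stained with propidium iodide for at least 15 min. Phase distribution was measured by flow cytometry. Means ± SD of three independent experiments in triplicate.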
# 2008 [16] = experiment: Reduction in alpha-tubulin expression human OV2008 cells at 2 to 4 uM measured after overnight incubation by Western blot analysis; format: functional, cell-based
# Homo sapiens [17] = species on record: Homo sapiens; experiment: Inhibition of tubulin alpha in human OV2008 cells assessed as induction of disturbance in cellular microtubule shape and integrity by measuring cell shrinkage and rounding at 2 to 4 uM after overnight incubation by immunofluorescence analysis; format: cell-based
# Homo sapiens [18] = species on record: Homo sapiens; experiment: Inhibition of tubulin alpha in human OV2008 cells assessed as reduction in alpha-tubulin fluorescence at 2 to 4 uM after overnight incubation by immunofluorescence analysis; format: cell-based
# OV2008 (Homo sapiens) = experiment: Induction of cell cycle arrest in human OV2008 cells assessed as increase in cell accumulation at subG1 phase at 2 to 4 uM incubated for 12 hrs by propidium iodide staining based flow cytometry
smiles,measurement,setting,value
O=C(/C=C/c1cccc(OCc2ccccc2)c1)c1ccc(O)cc1,IC50,MCF7,2.8 µM
same,IC50,ZR-75-1,4.9 µM
same,IC50,BT-20,5.1 µM
same,IC50,MDA-MB-231,2.9 µM
same,IC50,DU-145,6.3 µM
same,IC50,PANC-1,2.6 µM
same,IC50,2008 [1],0.8 µM
same,IC50,HEK293,5.4 µM
same,IC50,CHO,8.1 µM
same,selectivity ratio at 68 h,[2],6 to 30
same,selectivity ratio at 68 h,[3],6 to 30
same,selectivity ratio at 68 h,[4],6 to 30
same,selectivity ratio at 68 h,[5],6 to 30
same,selectivity ratio at 68 h,[6],6 to 30
same,Activity,2008 [7],Active
same,Activity,A2780 [8],Active
same,inhibition,2008 [9],Active
same,inhibition,A2780 [10],Active
same,Activity,2008 [11],38.1%
same,Activity,A2780 [12],37.3%
same,Activity,A2780 [13],38%
same,Activity,A2780 [14],Active
same,Activity,2008 [15],2.7%
same,Activity,2008 [16],Active
same,inhibition,Homo sapiens [17],Active
same,inhibition,Homo sapiens [18],Active
same,Activity,OV2008 (Homo sapiens),Dose-dependent effect
